# According to ChEMBL document CHEMBL1137743, “Synthesis, antimicrobial evaluation and QSAR study of some 3-hydroxypyridine-4-one and 3-hydroxypyran-4-one derivatives” (2009):
# Key:
# Pseudomonas aeruginosa = test: Antibacterial activity against Pseudomonas aeruginosa PTCC 1074 after 24 hrs by microplate alamar blue assay; format: functional; details: for MIC: Pseudomonas aeruginosa, PTCC 1074, 24 h
# Outline: (§1)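 Bacteria from Persian type culture collection grown in Mueller–Hinton broth. Inoculum suspensions adjusted to 0.5 McFarland, final inoculum 1.5 ×10⁴. Compounds dissolved in DMSO, serially diluted twofold across the 8–512 range in 96-well plates, Alamar Blue added, sealed plates incubated 24 h at 37 °C. MIC is the lowest concentration preventing the blue-to-pink colour change. Ciprofloxacin was the reference drug.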
# Candida albicans = test: Antifungal activity against Candida albicans PTCC 5027 after 48 hrs by microplate alamar blue assay; format: functional; details: for MIC: Candida albicans, PTCC 5027, 48 h
# Outline: (§2)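 Fungi from Persian type culture collection, tested in RPMI 1640 buffered with MOPS at pH 7.0. Final inoculum 1.5 ×10⁵. Compounds in DMSO, twofold serial dilutions over 8–512 in 96-well plates with Alamar Blue, incubated 48 h at 25 °C. MIC is the lowest concentration blocking the blue-to-pink shift. Ketoconazole was the reference agent.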
# Staphylococcus aureus = test: Antibacterial activity against Staphylococcus aureus PTCC 1337 after 24 hrs by microplate alamar blue assay; format: functional; details: for MIC: Staphylococcus aureus, PTCC 1337, 24 h; outline: as §1
# Aspergillus flavus = test: Antifungal activity against Aspergillus flavus PTCC 5003 after 48 hrs by microplate alamar blue assay; format: functional; details: PTCC 5003, 48 h; outline: as §2
# Aspergillus niger = test: Antifungal activity against Aspergillus niger 5021 after 48 hrs by microplate alamar blue assay; format: functional; details: Aspergillus niger, 5021, 48 h; outline: as §2
# Bacillus subtilis = test: Antibacterial activity against Bacillus subtilis PTCC 1023 after 24 hrs by microplate alamar blue assay; format: functional; details: PTCC 1023, 24 h; outline: as §1
# [1] = test system: Salmonella enterica subsp. enterica; test: Antibacterial activity against Salmonella enteritidis PTCC 1091 after 24 hrs by microplate alamar blue assay; format: functional, Salmonella enterica subsp. enterica serovar Enteritidis; details: PTCC 1091, 24 h; outline: as §1
# Escherichia coli = test: Antibacterial activity against Escherichia coli PTCC 1338 after 24 hrs by microplate alamar blue assay; format: functional; details: PTCC 1338, 24 h; outline: as §1
# Listeria monocytogenes = test: Antibacterial activity against Listeria monocytogenes PTCC 1165 after 24 hrs by microplate alamar blue assay; format: functional; details: PTCC 1165, 24 h; outline: as §1
Compound,-logMIC (Pseudomonas aeruginosa),-logMIC (Candida albicans),-logMIC (Staphylococcus aureus),MIC (Aspergillus flavus),MIC (Aspergillus niger),MIC (Pseudomonas aeruginosa),MIC (Bacillus subtilis),MIC [1],MIC (Candida albicans),MIC (Staphylococcus aureus),MIC (Escherichia coli),MIC (Listeria monocytogenes)
Cn1cc(O)c(=O)cc1C(=O)Nc1ccccc1,3.89,3.89,4.8,–,–,–,–,–,–,–,–,–
Cc1c(O)c(=O)ccn1-c1ccccc1,3.29,3.29,3.89,> 512 µg/mL,> 512 µg/mL,512 µg/mL,256 µg/mL,128 µg/mL,> 512 µg/mL,128 µg/mL,128 µg/mL,512 µg/mL
Cc1cc(=O)c(O)c(C(=O)Nc2cnc3ccccc3c2)o1,3.89,–,5.1,–,–,–,–,–,–,–,–,–
Cc1cc(=O)c(OCc2ccccc2)c(C=O)o1,3.89,3.89,4.19,–,–,–,–,–,–,–,–,–
O=C(O)c1cc(=O)c(OCc2ccccc2)co1,3.89,3.89,3.59,–,–,–,–,–,–,–,–,–
Cc1c(O)c(=O)ccn1-c1cccc(O)c1,3.29,3.59,3.29,256 µg/mL,512 µg/mL,512 µg/mL,> 512 µg/mL,64 µg/mL,512 µg/mL,16 µg/mL,512 µg/mL,> 512 µg/mL
Cc1[nH]cc(CN2CCCCC2)c(=O)c1O,3.59,–,3.29,> 512 µg/mL,512 µg/mL,512 µg/mL,32 µg/mL,16 µg/mL,128 µg/mL,16 µg/mL,64 µg/mL,64 µg/mL
CCCCn1ccc(=O)c(O)c1C,3.29,3.59,3.89,256 µg/mL,256 µg/mL,512 µg/mL,512 µg/mL,256 µg/mL,256 µg/mL,256 µg/mL,512 µg/mL,> 512 µg/mL
Cc1cc(=O)c(O)c(C(=O)Nc2cccc3ccccc23)o1,3.89,3.89,3.59,–,–,–,–,–,–,–,–,–
CCc1[nH]cc(CN(C)C)c(=O)c1O,3.59,3.29,3.29,512 µg/mL,512 µg/mL,256 µg/mL,> 512 µg/mL,256 µg/mL,512 µg/mL,512 µg/mL,512 µg/mL,512 µg/mL
Cc1cc(=O)oc2cc(NC(=O)c3cc(=O)c(O)cn3C)ccc12,3.59,3.89,4.49,–,–,–,–,–,–,–,–,–
CCN(CC)Cc1c[nH]c(C)c(O)c1=O,3.29,3.89,4.19,512 µg/mL,512 µg/mL,256 µg/mL,> 512 µg/mL,128 µg/mL,512 µg/mL,512 µg/mL,512 µg/mL,> 512 µg/mL
Cc1cc(=O)oc2cc(NC(=O)c3cc(=O)c(OCc4ccccc4)cn3C)ccc12,3.89,3.89,3.59,–,–,–,–,–,–,–,–,–
Cc1cc(=O)c(O)c(C(=O)Nc2cccnc2)o1,3.89,3.89,4.19,–,–,–,–,–,–,–,–,–
CCc1[nH]cc(CN2CCCCC2)c(=O)c1O,3.59,3.29,3.29,256 µg/mL,512 µg/mL,256 µg/mL,512 µg/mL,512 µg/mL,128 µg/mL,> 512 µg/mL,512 µg/mL,> 512 µg/mL
O=C(Nc1ccccc1)c1cc(=O)c(OCc2ccccc2)co1,3.59,3.89,3.89,–,–,–,–,–,–,–,–,–

Compound,-logMIC (Pseudomonas aeruginosa),-logMIC (Candida albicans),-logMIC (Staphylococcus aureus),MIC (Aspergillus flavus),MIC (Aspergillus niger),MIC (Pseudomonas aeruginosa),MIC (Bacillus subtilis),MIC [1],MIC (Candida albicans),MIC (Staphylococcus aureus),MIC (Escherichia coli),MIC (Listeria monocytogenes)
Cn1cc(OCc2ccccc2)c(=O)cc1C(=O)Nc1ccccc1,3.59,3.89,3.89,–,–,–,–,–,–,–,–,–
Cc1cc(=O)c(OCc2ccccc2)c(C(=O)Nc2cnc3ccccc3c2)o1,3.89,3.89,3.89,–,–,–,–,–,–,–,–,–
Cc1cc(=O)c(OCc2ccccc2)c(CO)o1,3.59,3.89,3.59,–,–,–,–,–,–,–,–,–
Cc1cc(=O)c(OCc2ccccc2)c(C(=O)Nc2cccc3ccccc23)o1,3.89,4.49,3.59,–,–,–,–,–,–,–,–,–
Cc1cc(=O)c(O)c(CO)o1,3.89,3.89,3.59,–,–,–,–,–,–,–,–,–
O=C(O)c1cn(C2CC2)c2cc(N3CCNCC3)c(F)cc2c1=O [CIPROFLOXACIN],–,–,–,–,–,–,0.06 µg/mL,1 µg/mL,–,0.5 µg/mL,–,1 µg/mL
Cc1cc(=O)c(OCc2ccccc2)c(C(=O)O)o1,3.89,3.89,3.59,–,–,–,–,–,–,–,–,–
CC(=O)N1CCN(c2ccc(OCC3COC(Cn4ccnc4)(c4ccc(Cl)cc4Cl)O3)cc2)CC1 (configuration not stated) [KETOCONAZOLE],–,–,–,8 µg/mL,4 µg/mL,–,–,–,2 µg/mL,–,–,–
CCCn1ccc(=O)c(O)c1C,3.89,3.29,3.29,256 µg/mL,512 µg/mL,512 µg/mL,256 µg/mL,128 µg/mL,256 µg/mL,16 µg/mL,128 µg/mL,512 µg/mL
Cc1cc(=O)c(O)co1,3.59,3.89,3.59,512 µg/mL,512 µg/mL,256 µg/mL,> 512 µg/mL,> 512 µg/mL,128 µg/mL,> 512 µg/mL,> 512 µg/mL,512 µg/mL
CCc1[nH]cc(CN(CC)CC)c(=O)c1O,3.59,3.29,3.29,512 µg/mL,512 µg/mL,256 µg/mL,512 µg/mL,512 µg/mL,512 µg/mL,> 512 µg/mL,512 µg/mL,512 µg/mL
Cc1cc(=O)c(OCc2ccccc2)c(C(=O)Nc2cccnc2)o1,3.89,4.49,3.59,–,–,–,–,–,–,–,–,–
O=c1cc(CO)occ1OCc1ccccc1,3.89,3.89,3.59,–,–,–,–,–,–,–,–,–
O=c1cc(CO)occ1O [KOJIC ACID],3.89,3.89,3.59,–,–,–,–,–,–,–,–,–
Cc1cc(=O)oc2cc(NC(=O)c3cc(=O)c(OCc4ccccc4)co3)ccc12,3.59,3.89,3.89,–,–,–,–,–,–,–,–,–
